# An excerpt weighted towards active compounds, which were near 3.7% of everything screened.
# SR-BI DiI inh: mouse SR-BI HDL lipid transfer inhibition; Q61009; ldlA[mSR-BI] CHO cells, DiI-HDL uptake fluorescence, 3 h; inhibition, % at 12.5 µM; hit rate 0.96% among 320,000; AID 488896;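 active = mean replicate inhibition of at least 70% and a set share of replicates each scoring 70 or more; inconclusive = meets just one of the two criteria; inactive = fails both criteria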
# FXN GAA850 act: frataxin GAA850 promoter activation; activation, % at 6 µM; hit rate 0.56% among 360,000; AID 540364; HEK293 lucGAA850 FXN promoter luciferase reporter, 24 h; percent of 10 µM SAHA response;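 active = activation above the average of all compounds screened plus 3 SD, cutoff fixed separately per campaign, cut at about 7.5% in these data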
# AHR activator: human AHR activation. activation, % at 5 µM. P35869. AHR-responsive luciferase reporter cells, luminescence. hit rate 2.5% among 320,000; in the data active = activation above about 47%
# GASC-1 inh: inhibitors of human GASC-1 (JMJD2C) demethylase | Q9H3R0 | inhibition, % at 2.35 µM | GST-JMJD2C(1-420) H3K9me3 demethylation, DELFIA europium | hit rate 0.069% among 330,000;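 active = more than half of a compound's replicate wells show inhibition beyond 50%, single wells judged on their own value; inconclusive = some, but no more than half, of replicates pass 50% inhibition; inactive = no replicate passes 50% inhibition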;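 also: signal counts dimethyl H3K9 product captured on neutravidin plate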
# Target sequence (Q9H3R0 1-420 limits assumed): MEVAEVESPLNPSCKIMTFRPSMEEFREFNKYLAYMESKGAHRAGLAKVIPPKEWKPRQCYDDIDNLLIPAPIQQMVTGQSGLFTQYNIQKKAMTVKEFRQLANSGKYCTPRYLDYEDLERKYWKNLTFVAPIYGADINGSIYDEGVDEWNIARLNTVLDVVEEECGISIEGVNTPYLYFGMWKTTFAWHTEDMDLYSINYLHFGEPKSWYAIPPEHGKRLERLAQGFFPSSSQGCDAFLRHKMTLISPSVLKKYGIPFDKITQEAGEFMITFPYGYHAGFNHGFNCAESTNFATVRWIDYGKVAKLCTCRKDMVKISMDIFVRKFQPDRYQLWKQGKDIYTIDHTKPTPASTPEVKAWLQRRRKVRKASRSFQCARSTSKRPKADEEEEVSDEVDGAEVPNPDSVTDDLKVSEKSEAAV
# SR-BI uptake up: enhances SR-BI lipid uptake from DiI-HDL; CHO ldlA[mSR-BI] cells, DiI-HDL uptake fluorescence, 3 h; 100 = double the neutral-control signal; activation, % at 12.5 µM; hit rate 0.096% among 320,000;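 active = mean replicate activation of at least 60% and every replicate at or above 60%; inconclusive = mean or all-replicate condition met, but not both; inactive = mean below 60% and not all replicates reaching 60%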
#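 Material – SR-BI-overexpressing, LDLR-lacking CHO cells · Medium – BSA-supplemented, HEPES-buffered Ham's F12, pH 7.4 · Doses – single concentration · Times – compound with DiI-HDL co-incubation, 3 h at 37 °C · Measured by – bottom-read fluorescence, 550/595 nm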
# Hits are given with their value; . = inactive; ? = inconclusive; / = no result given.
SMILES,SR-BI DiI inh,FXN GAA850 act,AHR activator,GASC-1 inh,SR-BI uptake up
COc1cc(NC(=O)C2=C(N3CCOCC3)/C(=C\c3ccc(N(C)C)cc3)CCC2)cc(OC)c1OC,74,.,.,.,.
Cc1ccc(-c2nc(C#N)c(NCCc3ccccn3)o2)cc1,.,.,73,.,.
COc1ccc(NC(=O)Nc2ccc(Br)c(C)c2)cc1,.,.,.,.,.
CCc1nc(N2CCCCC2C)c2oc3ccccc3c2n1 (configuration not stated),.,.,48.3,.,.
Clc1ccc(-c2cc(COc3ccccc3)on2)cc1,.,.,.,.,.
Cc1oncc1C(=O)Nc1ccc(C(F)(F)F)cc1,.,.,67,.,.
O=C(Nc1ccc2c(c1)OCCO2)c1oc2ccccc2c1NC(=O)C1CC1,.,.,.,.,.
COc1ccc(NC(=S)N2CCc3ccccc32)cc1OC,.,.,53.0,.,.
Cc1nc2ccc(C(=O)N3CCN(c4ccccc4)CC3)cn2c1N(C)C(=O)CCc1ccccc1,/,.,/,/,/
Cc1cc(=O)[nH]c(Nc2ccc(N(C)C)cc2)n1,.,.,55,.,.
O=S(=O)(Nc1nc2ccccc2nc1N1CCN(c2ccccc2F)CC1)c1ccc(Cl)cc1,.,.,.,.,.
COC(=O)c1ccc(Cn2c(C)c(C(=O)NCc3cccc(C(F)(F)F)c3)sc2=O)o1,/,.,/,/,/
CC(C)Cc1ccc(S(=O)(=O)Nc2ccccn2)cc1,/,.,.,.,/
CCCCN(C=O)c1c(CC)nc2ccc(C(=O)NCCOc3ccc(OC)cc3)cn12,/,.,/,/,/
CCOC(=O)Cc1c(C)nc2c(-c3ccccc3)cnn2c1C,.,.,54.4,.,.
Cc1cccc2sc(NNC(=O)c3ccc4c(c3)OCCO4)nc12,.,.,58.8,.,.
CC1CCCN(CCCN2C(=O)C3C(C(=O)Nc4ccc(Cl)cc4)C4C=CC3(O4)C2C(=O)NC2CCCCC2)C1 (configuration not stated),.,.,.,.,.
COc1cccc(NC(=O)CN(C)C(=O)c2ccc(-n3cncn3)c([N+](=O)[O-])c2)c1,.,.,.,.,.
O=C(Nc1sc2c(c1C(=O)NC1CCCCC1)CCC2)c1ccco1,75,.,/,.,.
CC(=O)Nc1cccc(C(=O)N2CCN(S(=O)(=O)Cc3ccccc3)CC2)c1,.,.,.,.,.
CCc1ccc(Nc2nc(N)nc(CSc3nnnn3-c3ccccc3)n2)cc1,.,.,50,.,.
O=C(N/N=C/c1cn(-c2ccccc2)nc1-c1cc2ccccc2o1)c1cccnc1,.,.,51,.,.
O=C(O)CN1C(=O)/C(=C\c2cc(Br)ccc2OCc2ccc(Cl)cc2Cl)SC1=S,.,.,64,.,.
O=[N+]([O-])c1ccc(O)c(/C=N/Nc2ccc(Cl)nn2)c1,106.2,.,.,.,.
Cc1nc2ccccc2n1/N=C/c1ccc([N+](=O)[O-])s1,.,.,52.0,.,.
SMILES,SR-BI DiI inh,FXN GAA850 act,AHR activator,GASC-1 inh,SR-BI uptake up
Cn1c(O)c(/C=C2\C=Nc3ccccc32)sc1=Nc1ccc(C(=O)O)cc1,.,.,51,.,.
COC(=O)c1sccc1NC(=S)N1CC(C)CC(C)C1 (configuration not stated),.,.,.,.,.
CN1CCN(c2ccc(NC(=O)c3ccc(-c4ccccc4F)o3)cc2)CC1,.,.,64,.,.
COc1cc2c(cc1NCc1ccccn1)oc1ccccc12,?,.,62.7,.,.
NNC(=O)c1cc(C23CC4CC(CC(C4)C2)C3)nc2ccccc12,89,.,.,.,.
COc1ccc(C(C)=O)cc1OCc1ccccc1,/,.,/,/,/
O=C(c1ccc(Cl)cc1)N1CCN(c2ccc(F)cc2)CC1,.,.,57.9,.,.
CCCOc1c(Br)cc(C(=O)NCC)cc1OC,.,.,79.0,.,.
CC(C)c1ccc2c(c1)[C@H]1OCC[C@H]1[C@@H](c1cccs1)N2,.,.,70,.,.
CC1CCCC(CC(N)=O)CC1 (configuration not stated),.,.,/,/,.
Cc1ccc(NC(=O)c2cc(C)nc3ccccc23)cc1,.,.,67,.,.
O=C(NC(=S)Nc1nc2c(s1)CCCC2)c1ccc(C(=O)c2ccccc2)cc1,76.4,.,.,.,.
N#Cc1cnn2c(C(F)(F)F)cc(-c3ccccc3)nc12,.,.,60,.,.
O=C1NC(=O)/C(=C\c2ccccc2OCc2ccc([N+](=O)[O-])cc2)N1,.,.,72,.,.
COc1ccc(N(C)S(=O)(=O)c2ccc(Cl)c(C(=O)NNC(=O)c3ccccc3O)c2)cc1,79.2,.,/,/,.
COc1ccc(-c2cc3nc(C)cc(N4CCN(C(=O)c5ccoc5)CC4)n3n2)cc1,/,.,/,/,/
O=C(Nc1ccccc1)C1=C(N2CCOCC2)/C(=C/c2cccnc2)CC1,.,.,.,.,.
CC(Sc1ccc(Cl)cc1)C(=O)NNC(=O)c1ccccc1O (configuration not stated),97.0,.,.,.,.
CCSc1n[nH]c2nc3c(c(=O)n12)C1(CCCC1)Cc1ccccc1-3,.,.,51,.,.
CN1CCN(S(=O)(=O)c2ccc(Cl)cc2)CC1,.,.,.,.,.
O=C(Nc1ccc(Cl)cc1)c1ccc2c(c1)OCO2,/,.,.,.,/
O=C(Nc1nncs1)c1ccc2c(c1)OCO2,.,.,65,.,.
COc1ccc2[nH]c3c(N4CCC(O)(c5cccc(C(F)(F)F)c5)CC4)ncnc3c2c1,.,.,68,.,.
Cc1cccc(NC(=O)C2CCN(S(=O)(=O)c3c(C)c(C)cc(C)c3C)CC2)n1,73,.,.,.,.
CCCCN=C(Nc1ccc(Cl)cc1)c1cccnc1,.,.,88,.,.
SMILES,SR-BI DiI inh,FXN GAA850 act,AHR activator,GASC-1 inh,SR-BI uptake up
COc1ccccc1NC(C)C(=O)N/N=C/c1ccccc1OCc1cccc(Br)c1 (configuration not stated),.,.,51.7,.,.
CCCOc1cccc(-c2cc(C(=O)N/N=C/c3ccccn3)c3ccccc3n2)c1,.,.,/,.,.
COc1ccccc1C(=O)Nc1nc(-c2cccs2)c(NC(C)=O)s1,.,.,71.7,.,.
COc1ccc(Nc2nnc(-c3ccccc3)c3ccccc23)cc1C(=O)N1CCCCC1,.,.,.,.,.
Cc1ccc(O)c(NC(=O)C2=CC(c3cccs3)=NS(=O)(=O)N2C)c1,.,.,52.0,.,.
O=C(CSc1ccc2nnc(-c3ccccc3)n2n1)NCc1ccc2c(c1)OCO2,.,.,56,.,.
CN(C)c1ccc(NC(=O)Cc2ccccc2)c2ccccc12,.,.,.,.,.
CC(=O)c1cccc(CN2CCC(C(=O)Nc3cccc(-c4ccn[nH]4)c3)CC2)c1,.,.,.,.,.
COc1ccc(-c2nc3cc(C)ccn3c2NC(=O)c2ccccc2OC)cc1,.,.,53.2,.,.

# Screens: PubChem, several laboratories
